Laboratory results: ChEMBL document CHEMBL2384906, “Biological activity, design, synthesis and structure activity relationship of some novel derivatives of curcumin containing sulfonamides” (Eur J Med Chem, 2013)
≈ marks a conversion by molar mass, not a printed value. Calls of active or inactive are those of the source. The calls are words filed in the database; no cut-off is given here.

Legend:
[1] = system: Curvularia lunata; assay: Antifungal activity against Curvularia lunata MTCC 581 after 48 hrs; format: functional; conditions: MTCC 581, 48 h
[2] = system: HCT-116; assay: Cytotoxicity against human HCT116 cells after 24 hrs by MTT assay; format: functional, cell-based
Method in brief: (§1)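 The MTT assay seeded 5 × 10⁴ cells per well and grew them 24 h in RPMI 1640 with compound at 2.5–200 µM. Medium without cells was the blank and adriamycin the positive control. MTT was added for 4 h at 37 °C, formazan was solubilised, and absorbance was read at 570 nm. IC50 is the concentration that cuts viability 50% against untreated cells.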

[3] = system: Salmonella typhi; assay: Antimicrobial activity against Salmonella typhi ATCC 23564 assessed as diameter of inhibition zone at 40 uM after 24 hrs by Kirby -Baur disc diffusion method; format: functional, Salmonella enterica subsp. enterica serovar Typhi; conditions: Salmonella enterica, ATCC 23564, 24 h; read-out: DIZ
[4] = system: Aspergillus niger; assay: Antifungal activity against Aspergillus niger MTCC 1108 assessed as zone of inhibition at 80 uM after 48 hrs by disc diffusion method; format: functional; conditions: MTCC 1108, 48 h, read-out: IZ
Method in brief: (§2)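 Spores from 4-day potato dextrose agar cultures, suspended in sterile water at 1.5 × 10⁵ CFU/mL. 0.2 mL was spread on potato dextrose agar. 5 mm filter-paper discs soaked with test compound were laid on the lawn. Incubation was 48 h at 28 °C, then the inhibition zone was measured in mm. Fluconazole was the positive control and acetone the negative control.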

[5] = system: Curvularia lunata; assay: Antifungal activity against Curvularia lunata MTCC 581 assessed as zone of inhibition at 40 uM after 48 hrs by disc diffusion method; format: functional; conditions: MTCC 581, 48 h, read-out: IZ; method in brief: as §2
[6] = system: Trichoderma viride; assay: Antifungal activity against Trichoderma viride MTCC 1107 after 48 hrs; format: functional; conditions: MTCC 1107, 48 h
[7] = system: Bacillus cereus; assay: Antimicrobial activity against Bacillus cereus MTCC 7350 assessed as diameter of inhibition zone at 40 uM after 24 hrs by Kirby -Baur disc diffusion method; format: functional; conditions: MTCC 7350, 24 h, read-out: DIZ
Method in brief: (§3)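 Kirby-Bauer disc diffusion was used. Acetone stocks (160 µM) were serially doubled down to 80, 40 and 20 µM. 4 µL of each went onto 5 mm sterile paper discs, which were dried 30 min at 50 °C. Inoculum was 1.5 × 10⁸ CFU/mL diluted to 3 × 10² CFU/mL, and 50 µL was spread on Mueller-Hinton agar. After 24 h at 37 °C the inhibition-zone diameter was measured. Ciprofloxacin served as positive control.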

[8] = system: Pseudomonas aeruginosa; assay: Antimicrobial activity against Pseudomonas aeruginosa ATCC 15499 assessed as diameter of inhibition zone at 40 uM after 24 hrs by Kirby -Baur disc diffusion method; format: functional; conditions: ATCC 15499, 24 h, read-out: DIZ; method in brief: as §3
[9] = system: Curvularia lunata; assay: Antifungal activity against Curvularia lunata MTCC 581 assessed as zone of inhibition at 80 uM after 48 hrs by disc diffusion method; format: functional; conditions: MTCC 581, 48 h, read-out: IZ; method in brief: as §2
[10] = system: Salmonella typhi; assay: Antimicrobial activity against Salmonella typhi ATCC 23564 assessed as diameter of inhibition zone at 20 uM after 24 hrs by Kirby -Baur disc diffusion method; format: functional, Salmonella enterica subsp. enterica serovar Typhi; conditions: Salmonella enterica, ATCC 23564, 24 h; read-out: DIZ
[11] = system: Escherichia coli; assay: Antimicrobial activity against Escherichia coli ATCC 35218 assessed as diameter of inhibition zone at 40 uM after 24 hrs by Kirby -Baur disc diffusion method; format: functional; conditions: ATCC 35218, 24 h, read-out: DIZ; method in brief: as §3
[12] = system: Trichoderma viride; assay: Antifungal activity against Trichoderma viride MTCC 1107 assessed as zone of inhibition at 80 uM after 48 hrs by disc diffusion method; format: functional; conditions: MTCC 1107, 48 h, read-out: IZ; method in brief: as §2
[13] = system: HeLa; assay: Cytotoxicity against human HeLa cells after 24 hrs by MTT assay; format: functional, cell-based; method in brief: as §1
[14] = system: Salmonella typhi; assay: Antimicrobial activity against Salmonella typhi ATCC 23564 assessed as diameter of inhibition zone at 80 uM after 24 hrs by Kirby -Baur disc diffusion method; format: functional, Salmonella enterica subsp. enterica serovar Typhi; conditions: Salmonella enterica, ATCC 23564, 24 h; read-out: DIZ
[15] = system: Pseudomonas aeruginosa; assay: Antimicrobial activity against Pseudomonas aeruginosa ATCC 15499 assessed as diameter of inhibition zone at 20 uM after 24 hrs by Kirby -Baur disc diffusion method; format: functional; method in brief: as §3
[16] = system: Pseudomonas aeruginosa; assay: Antimicrobial activity against Pseudomonas aeruginosa ATCC 15499 assessed as diameter of inhibition zone at 80 uM after 24 hrs by Kirby -Baur disc diffusion method; format: functional; conditions: ATCC 15499, 24 h, read-out: DIZ; method in brief: as §3
[17] = system: Salmonella typhi; assay: Antimicrobial activity against Salmonella typhi ATCC 23564 after 24 hrs by broth micro serial dilution method; format: functional, Salmonella enterica subsp. enterica serovar Typhi; conditions: Salmonella enterica, ATCC 23564, 24 h
[18] = system: Aspergillus niger; assay: Antifungal activity against Aspergillus niger MTCC 1108 assessed as zone of inhibition at 40 uM after 48 hrs by disc diffusion method; format: functional; conditions: MTCC 1108, 48 h, read-out: IZ; method in brief: as §2
[19] = system: Bacillus cereus; assay: Antimicrobial activity against Bacillus cereus MTCC 7350 after 24 hrs by broth micro serial dilution method; format: functional; conditions: MTCC 7350, 24 h
Method in brief: (§4)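 This was broth microdilution in autoclaved Mueller-Hinton broth. 150 µL of compound per well was serially diluted […], and 50 µL of test organism was added. Plates were incubated 24 h at 37 °C and optical density was read.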

[20] = system: Staphylococcus aureus; assay: Antimicrobial activity against Staphylococcus aureus ATCC 11632 after 24 hrs by broth micro serial dilution method; format: functional; conditions: ATCC 11632, 24 h; method in brief: as §4
[21] = system: Aspergillus flavus; assay: Antifungal activity against Aspergillus flavus MTCC 1021 assessed as zone of inhibition at 20 uM after 48 hrs by disc diffusion method; format: functional; method in brief: as §2
[22] = system: Escherichia coli; assay: Antimicrobial activity against Escherichia coli ATCC 35218 after 24 hrs by broth micro serial dilution method; format: functional; conditions: ATCC 35218, 24 h; method in brief: as §4
[23] = system: Bacillus cereus; assay: Antimicrobial activity against Bacillus cereus MTCC 7350 assessed as diameter of inhibition zone at 20 uM after 24 hrs by Kirby -Baur disc diffusion method; format: functional; conditions: MTCC 7350, 24 h, read-out: DIZ; method in brief: as §3
[24] = system: Curvularia lunata; assay: Antifungal activity against Curvularia lunata MTCC 581 assessed as zone of inhibition at 20 uM after 48 hrs by disc diffusion method; format: functional; conditions: MTCC 581, 48 h, read-out: IZ; method in brief: as §2
[25] = system: Aspergillus niger; assay: Antifungal activity against Aspergillus niger MTCC 1108 assessed as zone of inhibition at 20 uM after 48 hrs by disc diffusion method; format: functional; conditions: MTCC 1108, 48 h, read-out: IZ; method in brief: as §2
[26] = system: Escherichia coli; assay: Antimicrobial activity against Escherichia coli ATCC 35218 assessed as diameter of inhibition zone at 20 uM after 24 hrs by Kirby -Baur disc diffusion method; format: functional; conditions: ATCC 35218, 24 h, read-out: DIZ; method in brief: as §3
[27] = system: Aspergillus niger; assay: Antifungal activity against Aspergillus niger MTCC 1108 after 48 hrs; format: functional; conditions: MTCC 1108, 48 h
[28] = system: Staphylococcus aureus; assay: Antimicrobial activity against Staphylococcus aureus ATCC 11632 assessed as diameter of inhibition zone at 40 uM after 24 hrs by Kirby -Baur disc diffusion method; format: functional; conditions: ATCC 11632, 24 h, read-out: DIZ; method in brief: as §3
[29] = system: QG-56; assay: Cytotoxicity against human QG56 cells after 24 hrs by MTT assay; format: functional, cell-based; method in brief: as §1
[30] = system: Trichoderma viride; assay: Antifungal activity against Trichoderma viride MTCC 1107 assessed as zone of inhibition at 20 uM after 48 hrs by disc diffusion method; format: functional; conditions: MTCC 1107, 48 h, read-out: IZ; method in brief: as §2
[31] = system: Aspergillus flavus; assay: Antifungal activity against Aspergillus flavus MTCC 1021 after 48 hrs; format: functional; conditions: MTCC 1021, 48 h
[32] = system: Pseudomonas aeruginosa; assay: Antimicrobial activity against Pseudomonas aeruginosa ATCC 15499 after 24 hrs by broth micro serial dilution method; format: functional; conditions: ATCC 15499, 24 h; method in brief: as §4
[33] = system: Mus musculus; assay: Antiinflammatory activity in mouse assessed as inhibition of carrageenan-induced increase in paw volume at 200 mg/kg administered 1 hr prior to carrageenan challenge measured after 3 hrs relative to control; format: functional
Method in brief: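 Mice were fasted 2 h and placed in groups of five. Controls received saline i.p. Phenylbutazone was given at 100 mg/kg i.p., curcumin at 200 mg/kg i.p., and derivatives at 200 mg/kg. After 1 h, 0.1 mL of 1% carrageenan in saline was injected subplantar into the right hind paw. Paw volume was followed by plethysmometer for 3 h, and % inhibition was calculated as (Vc − Vt)/Vc × 100.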

[34] = system: HepG2; assay: Cytotoxicity against human HepG2 cells after 24 hrs by MTT assay; format: functional, cell-based; method in brief: as §1
[35] = system: Aspergillus flavus; assay: Antifungal activity against Aspergillus flavus MTCC 1021 assessed as zone of inhibition at 40 uM after 48 hrs by disc diffusion method; format: functional; conditions: MTCC 1021, 48 h, read-out: IZ; method in brief: as §2
[36] = system: Staphylococcus aureus; assay: Antimicrobial activity against Staphylococcus aureus ATCC 11632 assessed as diameter of inhibition zone at 80 uM after 24 hrs by Kirby -Baur disc diffusion method; format: functional; conditions: ATCC 11632, 24 h, read-out: DIZ; method in brief: as §3
[37] = system: Aspergillus flavus; assay: Antifungal activity against Aspergillus flavus MTCC 1021 assessed as zone of inhibition at 80 uM after 48 hrs by disc diffusion method; format: functional; conditions: MTCC 1021, 48 h, read-out: IZ; method in brief: as §2
[38] = system: Bacillus cereus; assay: Antimicrobial activity against Bacillus cereus MTCC 7350 assessed as diameter of inhibition zone at 80 uM after 24 hrs by Kirby -Baur disc diffusion method; format: functional; conditions: MTCC 7350, 24 h, read-out: DIZ; method in brief: as §3
[39] = system: Escherichia coli; assay: Antimicrobial activity against Escherichia coli ATCC 35218 assessed as diameter of inhibition zone at 80 uM after 24 hrs by Kirby -Baur disc diffusion method; format: functional; conditions: ATCC 35218, 24 h, read-out: DIZ; method in brief: as §3
[40] = system: Trichoderma viride; assay: Antifungal activity against Trichoderma viride MTCC 1107 assessed as zone of inhibition at 40 uM after 48 hrs by disc diffusion method; format: functional; conditions: MTCC 1107, 48 h, read-out: IZ; method in brief: as §2
[41] = system: Staphylococcus aureus; assay: Antimicrobial activity against Staphylococcus aureus ATCC 11632 assessed as diameter of inhibition zone at 20 uM after 24 hrs by Kirby -Baur disc diffusion method; format: functional; conditions: ATCC 11632, 24 h, read-out: DIZ; method in brief: as §3

COc1cc(/C=C/C(O)=C/C(/C=C/c2ccc(O)c(OC)c2)=N/c2ccc(S(=O)(=O)Nc3ccccn3)cc2)ccc1O
MIC [1]: > 80 µM
IC50 [2]: 25 µM
zone of inhibition at 40 µM [3]: 14 mm
zone of inhibition at 80 µM [4]: 14 mm
zone of inhibition at 40 µM [5]: 9 mm
MIC [6]: 20 µM (≈ 12 µg/mL)
zone of inhibition at 40 µM [7]: 16 mm
zone of inhibition at 40 µM [8]: 11 mm
zone of inhibition at 80 µM [9]: 12 mm
zone of inhibition at 20 µM [10]: 11 mm
zone of inhibition at 40 µM [11]: 19 mm
zone of inhibition at 80 µM [12]: 17 mm
IC50 [13]: 50 µM
zone of inhibition at 80 µM [14]: 18 mm
diameter of the inhibition zone (DIZ) [15]: inactive
zone of inhibition at 80 µM [16]: 13 mm
MIC [17]: 20 µM (≈ 12 µg/mL)
zone of inhibition at 40 µM [18]: 12 mm
MIC [19]: 20 µM (≈ 12 µg/mL)
MIC [20]: 20 µM (≈ 12 µg/mL)
inhibition zone (IZ) [21]: inactive
MIC [22]: 20 µM (≈ 12 µg/mL)
zone of inhibition at 20 µM [23]: 11 mm
zone of inhibition at 20 µM [24]: 9 mm
zone of inhibition at 20 µM [25]: 9 mm
zone of inhibition at 20 µM [26]: 15 mm
MIC [27]: 40 µM (≈ 24 µg/mL)
zone of inhibition at 40 µM [28]: 17 mm
IC50 [29]: 50 µM
zone of inhibition at 20 µM [30]: 10 mm
MIC [31]: > 80 µM
MIC [32]: 20 µM (≈ 12 µg/mL)
inhibition in vivo at 200 mg/kg [33]: 37%
IC50 [34]: 25 µM
zone of inhibition at 40 µM [35]: 9 mm
zone of inhibition at 80 µM [36]: 18 mm
zone of inhibition at 80 µM [37]: 12 mm
zone of inhibition at 80 µM [38]: 19 mm
zone of inhibition at 80 µM [39]: 20 mm
zone of inhibition at 40 µM [40]: 13 mm
zone of inhibition at 20 µM [41]: 11 mm
